Screens deposited in PubChem by several laboratories.
The sample as a whole holds a higher share of hits than the screen did.
CHOP inh: blocks CHOP induction under ER stress. CHO-K1 CHOP-promoter luciferase, tunicamycin-induced, 15-18 h. inhibition, % at 10 µM. hit rate 3.8% among 220,000. AID 2732;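 active = compounds that reduced the stress-induced luciferase reporter signal by more than about 70% of percent inhibition, limit read from the data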;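 also: 0% = tunicamycin plus vehicle and 100% = wells without tunicamycin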
CHOP UPR activ: apoptotic UPR (CHOP) activation | AID 449763 | CHO-CHOP luciferase reporter, luminescence; percent of tunicamycin response over DMSO baseline | activation, % at 10 µM | hit rate 0.34% among 330,000;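 active = at 10 µM dose, activation of 40% or more, normalized to positive control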;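 also: 100% = tunicamycin at 10 µg/mL and 0% = DMSO alone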
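System: CHO-CHOP luciferase reporter cell line | Buffer or medium: F12 medium containing 10% fetal bovine serum | Doses: One dose, 10 µM in 0.5% DMSO | Times: 6 h compound exposure at 37 °C after overnight seeding | Signal: Luciferase luminescence | Read-out: % activation vs tunicamycin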
PvdQ inh: blocks Pseudomonas aeruginosa PvdQ acylase activity; inhibition, % at 10 µM; purified PvdQ acylase, fluorescence plate reader; hit rate 0.063% among 340,000; in the data active = inhibition above about 30%, passing the limit was not always enough;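 also: 0% = vehicle neutral wells and 100% = reference inhibitor wells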
XBP1 UPR activ: adaptive UPR (XBP1) activation | activation, % at 20 µM | CHO-XBP1 luciferase reporter, IRE1-XBP1 UPR activation, luminescence; percent of tunicamycin response, DMSO as zero | AID 463104 | hit rate 0.33% among 330,000;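 active = versus positive control, 20 µM dose yields 30% or more activation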;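 also: 100% = tunicamycin at 10 µg/mL and 0% = DMSO only wells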
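Signal: luciferase luminescence; Assay system: CHO-XBP1 luciferase reporter cells; Amount: one thousand reporter cells per well; Dosing: 20 µM single concentration, DMSO 1%; Benchmarks: high control tunicamycin 10 µg/mL final, low control DMSO vehicle only; Schedule: 6 h compound exposure at 37 °C, 5% CO2; Evaluation: percent activation relative to tunicamycin reference.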
Numbers without * were called inactive; x = no result shown.

SMILES	CHOP inh	CHOP UPR activ	PvdQ inh	XBP1 UPR activ
Cc1cc([N+](=O)[O-])nn1CCCC(=O)N1CCN(c2ccc(F)cc2)CC1	-6.8	0.4	8.4	-4.3
CCc1ccn2cc(-c3ccc4c(c3)OCO4)nc2c1	77.7*	-9.6	-3.0	-10.3
Cc1cc(NC(=O)Cn2nnc3sc4c(c3c2=O)CCCC4)no1	61.2	-0.9	4.1	2.6
OC(CNCCc1ccccc1)COc1ccc(OCC(O)CNCCc2ccccc2)cc1 (centres undefined)	-21.1	4.3	-6.1	3.9
Cc1nc(NCc2ccccc2)[nH]c(=O)c1CCC(C)C	75.5*	0.5	-16.5	-0.1
COC(=O)c1cn(NC(=O)CC2CCCCC2)c(=O)c2ccccc12	71.6*	1.5	-1.3	-1.5
Cc1cc(C)nc(SCc2ccc(C(=O)NNC(=O)Nc3cccc(Cl)c3)cc2)n1	96.1*	x	2.7	x
CCOc1ccc(-c2csc(NNC3=NCCCCC3)n2)cc1	75.0*	0.0	-10.3	5.5
COc1cccc(/C=N\NC(=O)c2sc(N)nc2C)c1OC	11.6	0.8	-10.6	0.2
O=C(CSc1nnc(COc2ccc(Cl)cc2Cl)o1)Nc1ccccn1	x	-4.9	-2.1	-3.3
Clc1ccc(OCc2nnc(SCc3nnc(-c4ccccc4)o3)o2)c(Cl)c1	76.5*	1.6	1.1	-2.9
Fc1ccc(-c2cc(C(F)(F)F)nc(NCc3cccs3)n2)cc1	71.5*	0.1	9.1	-0.3
Cc1ccc(NC(=O)C(OC(=O)c2cc(C)oc2C)c2ccccc2)cc1 (centres undefined)	53.5	0.5	-9.9	-1.9
COc1ccccc1C(=O)NNC(=O)C(=O)Nc1ccc(C)c(Cl)c1	x	0.7	1.0	1.7
Cc1ccccc1COc1ccc(-c2nnn(CC(=O)O)n2)cc1	x	-0.7	-14.4	-2.5
CCCCC(=O)N(c1ccc(C(=O)O)cc1)c1nc(-c2ccc(Cl)cc2)c(CC)s1	17.2	-2.6	-7.1	-4.5
O=C(COC(=O)c1ccco1)Nc1nnc(-c2ccccc2)o1	x	1.8	9.6	-3.1
O=C1ON=C(c2ccccc2)/C1=C/c1ccc(-c2ccccc2[N+](=O)[O-])o1	103.5*	x	-5.9	x
COc1ccc(OCC(=O)Nc2ccc(N3CCN(C(=O)c4ccccc4C)CC3)cc2)cc1	36.6	-1.2	8.9	-3.9
CCCN(C(=O)COC(=O)C12CCC(=O)N1c1ccccc1S2)c1c(N)n(Cc2ccccc2)c(=O)[nH]c1=O (centres undefined)	x	0.4	-5.3	-1.5
O=c1c2ccccc2[nH]c(=S)n1CCc1ccccc1	73.2*	2.4	-16.7	4.8
CCN(CC)S(=O)(=O)c1ccc(Cl)c(C(=O)Nc2ccc(Cl)cc2[N+](=O)[O-])c1	79.3*	5.9	-17.3	1.0
C/C(=N\NC(=O)c1cc(C)nc2ccccc12)c1ccccn1	x	85.0*	-6.8	5.3
COc1ccc(NC(=O)CC2C(=O)N(c3ccc(Cl)cc3)C(=S)N2NC(=O)c2cccc(F)c2)cc1 (centres undefined)	83.7*	3.1	-12.7	-0.9
O=C(NC(=S)NNC(=O)c1cccs1)c1ccccc1	x	-1.0	-10.4	-0.9
SMILES	CHOP inh	CHOP UPR activ	PvdQ inh	XBP1 UPR activ
CCOc1cc(CNCCc2ccc(S(N)(=O)=O)cc2)ccc1OCc1ccccc1	12.0	x	-14.5	x
Cc1ccc(NC(=O)Nc2ccc([N+](=O)[O-])cc2)nc1	70.5*	4.4	-14.5	1.0
O=C(CSc1nnc(Cc2ccccc2)n1Cc1ccco1)NC12CC3CC(CC(C3)C1)C2	72.0*	0.5	-9.5	-0.4
Cc1ccc(-n2cc(C(=O)c3ccc(N4CCN(C)CC4)cc3)nn2)cc1Cl	70.2*	8.9	-7.7	7.2
COc1ccc(/C=C/C(=O)Oc2cccc(/C=N/NC(=O)Cc3ccc(Br)cc3)c2)cc1	70.8*	21.1	-19.4	14.8
O=C(CSc1nnnn1-c1ccccc1)Nc1ccc(Cl)cc1	88.3*	0.7	-12.2	0.8
CCOc1cc(CNc2ccc(N(C)C)cc2)cc(Br)c1OCC(=O)NC(C)(C)C	94.9*	-1.6	-6.6	2.4
CCn1cc(C(=O)O)c(=O)c2cc(F)c(N/N=C/c3ccccc3)cc21	103.1*	0.7	-5.0	-0.5
Cc1sc(NC(=O)CSc2nnnn2C)c(C#N)c1C	-0.4	-2.3	-12.7	5.2
Cc1ccccc1CSCCNC(=O)COc1ccc(Cl)cc1	75.3*	0.0	-18.0	-2.6
COc1ccccc1OCCC(=O)OCC(=O)Nc1ccc(Br)cc1F	9.6	3.4	-13.0	-0.8
CN(C)c1cccc(C(=O)OCC(=O)Nc2nccs2)c1	-1.0	3.9	-11.7	-0.5
Cc1ccc(N=N/C(=C\O)C(=O)c2ccc(Cl)cc2)cc1	95.2*	24.9	10.0	8.3
O=C(O)c1cccc(NC(CNS(=O)(=O)c2ccc(Cl)cc2)c2ccccc2)c1 (centres undefined)	-4.4	0.0	-6.8	1.5
COc1ccc(CC(=O)OCC(=O)NC(=O)NC23CC4CC(CC(C4)C2)C3)cc1	95.7*	-0.9	-6.2	-1.7
COC(=O)c1c(-c2ccc(F)cc2)csc1NC(=O)c1ccco1	-29.9	7.5	-7.9	4.0
CN(CC1CCOCC1)C(=O)CC1C(=O)NCCN1CC(c1ccccc1)c1ccccc1 (centres undefined)	x	-0.6	-3.0	-0.8
O=C(Cc1cnn(-c2ccccc2)c1)c1ccc(O)c(O)c1O	12.8	-0.1	-7.4	-0.2
COc1ccc(/C(O)=C/c2nc3ccc(C(=O)NCCc4cccc(C)c4)cc3[nH]c2=O)cc1OC	72.8*	-0.3	-5.8	-4.7
O=C(NCCC(=O)N1CCCC(C(F)(F)F)C1)c1ccc(Br)cc1 (centres undefined)	x	0.2	-3.0	-1.5
Cc1c(Cl)cccc1NC(=S)NC1CC1	-18.8	-1.2	-11.1	-1.8
O/N=C/c1ccc(-c2cc(Cl)ccc2Cl)o1	95.6*	-3.6	-1.8	-3.0
S=C(Nc1ccccc1)Nc1ccc(Cl)cc1Cl	26.2	5.6	8.1	-1.0
Cc1ccc(S(=O)(=O)CCC#N)cc1	8.8	-1.8	-5.5	0.0
CCOC(=O)c1ccc(Nc2ncccc2[N+](=O)[O-])cc1	51.8	3.1	44.5*	2.7
O=C(NC1CCCC1)c1cc(Cl)ccc1[N+](=O)[O-]	-10.4	-0.2	94.1*	-1.4
Cc1cc(NC(=O)CSc2nncn2N)no1	2.9	0.4	-9.9	-4.7
